From ChEMBL document CHEMBL3865827, “A novel class of ethacrynic acid derivatives as promising drug-like potent generation of anticancer agents with established mechanism of action” (Eur J Med Chem, 2016) come the findings set out here.

Each structure is given as a SMILES string. Calls of active or inactive are those of the source. No cut-off for these calls is given here.

As a reminder, the IC50 is the point on the concentration scale where inhibition reaches its midpoint. Read a low IC50 as greater potency.

System in the first assay: not listed separately
In words: Antiproliferative activity against human KB cells after 24 to 72 hrs by MTS assay. The class given is functional, cell-based.
Conditions: not given
A digest of the protocol: (§1)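 Cells plated, then dosed 24 h later with compounds in DMSO (1% final; controls DMSO alone), exposed 24 or 72 h. Proliferation inhibition measured as previously reported (MTS/NADH reagent). IC50 from duplicate experiments over 0.5 nM–100 µM. KB grown in D-MEM with 10% fetal calf serum, penicillin, streptomycin, fungizone, 5% CO2; other lines in complete RPMI. EPC are quiescent Cyprinus carpio endothelial progenitor cells.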
A general note: Tetrazolium dyes change colour on reduction, which living cells bring about.
In the case of `C=C(CC)C(=O)c1ccc(OCC(=O)N2CCN(c3ccc(OP4(=O)OCCC(c5cccc(Cl)c5)O4)cc3)CC2)c(Cl)c1Cl` (stereo unspecified), the IC50 amounted to 400 nM.

`C=C(CC)C(=O)c1ccc(OCC(=O)NCCc2ccc(OP(=O)(OCC)OCC)c(OC)c2)c(Cl)c1Cl` registered an IC50 of 700 nM.

`C=C(CC)C(=O)c1ccc(OCC(=O)NCCc2ccc(OP(=O)(OCC)OCC)cc2)c(Cl)c1Cl` registered an IC50 of 800 nM.

As for `C=C(CC)C(=O)c1ccc(OCC(=O)N2CCN(c3ccc(OP(=O)(OCC)OCC)cc3)CC2)c(Cl)c1Cl`, the IC50 amounted to 300 nM.

Take `C=C(CC)C(=O)c1ccc(OCC(=O)N2CCN(c3ccc(OC)cc3)CC2)c(Cl)c1Cl`: the midpoint of inhibition, the IC50, lay at 400 nM.

In turn, `C=C(CC)C(=O)c1ccc(OCC(=O)NCCc2ccc(OP3(=O)OCCC(c4cccc(Cl)c4)O3)cc2)c(Cl)c1Cl` (stereo unspecified) came in with an IC50 of 700 nM.

`C=C(CC)C(=O)c1ccc(OCC(=O)NCCc2ccc(OP3(=O)OCCCO3)cc2)c(Cl)c1Cl` displayed an IC50 of 500 nM.

For another assay, the system named is MRC5. Put plainly: Induction of necrosis in human MRC5 SV2 cells assessed as increase in LDH release at 7 uM after 24 to 48 hrs by fluorescence assay. It counts as functional, cell-based.
Conditions: not given
A general note: LDH in the medium is a marker of cell lysis.
For the molecule `CCC(C)C(=O)c1ccc(OCC(=O)N2CCN(c3ccc(O)cc3)CC2)c(Cl)c1Cl` (stereo unspecified), the result was Active.

For `CCC(C)C(=O)c1ccc(OCC(=O)N2CCN(c3ccc(OC)cc3)CC2)c(Cl)c1Cl` (stereo unspecified), the result was Active.

As to `C=C(CC)C(=O)c1ccc(OCC(=O)N2CCN(c3ccc(OC)cc3)CC2)c(Cl)c1Cl`, the outcome was Active.

Another assay has as its system HCT-116. In words: Induction of necrosis in human HCT116 cells assessed as increase in LDH release at 7 uM after 24 to 48 hrs by fluorescence assay. It counts as functional, cell-based.
Conditions: not given
Turning to `CCC(C)C(=O)c1ccc(OCC(=O)N2CCN(c3ccc(O)cc3)CC2)c(Cl)c1Cl` (stereo unspecified), the outcome was Active.

Turning to `CCC(C)C(=O)c1ccc(OCC(=O)N2CCN(c3ccc(OC)cc3)CC2)c(Cl)c1Cl` (stereo unspecified), the outcome was Active.

For the molecule `C=C(CC)C(=O)c1ccc(OCC(=O)N2CCN(c3ccc(OC)cc3)CC2)c(Cl)c1Cl`, the outcome was Active.

Another assay concerns KB. Put plainly: Selectivity index, ratio of IC50 for Cyprinus carpio EPC to IC50 for human KB cells.
Conditions: not given
On to `C=C(CC)C(=O)c1ccc(OCC(=O)N2CCN(c3ccc(OP4(=O)OCCC(c5cccc(Cl)c5)O4)cc3)CC2)c(Cl)c1Cl` (stereo unspecified), for which the “Ratio IC50” value came out at 21.

As for `C=C(CC)C(=O)c1ccc(OCC(=O)NCCc2ccc(OP(=O)(OCC)OCC)c(OC)c2)c(Cl)c1Cl`, the “Ratio IC50” value turned out to be 3.2.

As for `C=C(CC)C(=O)c1ccc(OCC(=O)NCCc2ccc(OP(=O)(OCC)OCC)cc2)c(Cl)c1Cl`, the “Ratio IC50” value is given as 4.

As to `C=C(CC)C(=O)c1ccc(OCC(=O)N2CCN(c3ccc(OP(=O)(OCC)OCC)cc3)CC2)c(Cl)c1Cl`, the “Ratio IC50” value is listed as 9.3.

Consider `C=C(CC)C(=O)c1ccc(OCC(=O)N2CCN(c3ccc(OC)cc3)CC2)c(Cl)c1Cl`, for which the “Ratio IC50” value was found to be 9.

For the molecule `C=C(CC)C(=O)c1ccc(OCC(=O)NCCc2ccc(OP3(=O)OCCC(c4cccc(Cl)c4)O3)cc2)c(Cl)c1Cl` (stereo unspecified), the “Ratio IC50” value was 3.1.

Take `C=C(CC)C(=O)c1ccc(OCC(=O)NCCc2ccc(OP3(=O)OCCCO3)cc2)c(Cl)c1Cl`: the “Ratio IC50” value was 6.8.

System in a further assay: not listed separately
Put plainly: Antiproliferative activity against human HL60 cells after 24 to 72 hrs by MTS assay. The class given is functional, cell-based. The conditions noted are these: HL-60. A digest of the protocol: as §1
In turn, `C=C(CC)C(=O)c1ccc(OCC(=O)N2CCN(c3ccc(OP4(=O)OCCC(c5cccc(Cl)c5)O4)cc3)CC2)c(Cl)c1Cl` (stereo unspecified) registered an IC50 of 900 nM.

As to `C=C(CC)C(=O)c1ccc(OCC(=O)NCCc2ccc(OP(=O)(OCC)OCC)c(OC)c2)c(Cl)c1Cl`, the IC50 worked out at 800 nM.

On to `C=C(CC)C(=O)c1ccc(OCC(=O)NCCc2ccc(OP(=O)(OCC)OCC)cc2)c(Cl)c1Cl`, for which half-maximal inhibition (IC50) required 1100 nM.

`C=C(CC)C(=O)c1ccc(OCC(=O)N2CCN(c3ccc(OP(=O)(OCC)OCC)cc3)CC2)c(Cl)c1Cl` showed an IC50 of 500 nM.

Molecule `C=C(CC)C(=O)c1ccc(OCC(=O)N2CCN(c3ccc(OC)cc3)CC2)c(Cl)c1Cl` had an IC50 of 800 nM.

In the case of `C=C(CC)C(=O)c1ccc(OCC(=O)NCCc2ccc(OP3(=O)OCCC(c4cccc(Cl)c4)O3)cc2)c(Cl)c1Cl` (stereo unspecified), the IC50 amounted to 900 nM.

For `C=C(CC)C(=O)c1ccc(OCC(=O)NCCc2ccc(OP3(=O)OCCCO3)cc2)c(Cl)c1Cl`, 1200 nM corresponded to half-maximal inhibition (IC50).

System in a further assay: not listed separately
In words: Antiproliferative activity against Cyprinus carpio EPC after 24 to 72 hrs by MTS assay.
Conditions: not given
`C=C(CC)C(=O)c1ccc(OCC(=O)N2CCN(c3ccc(OP4(=O)OCCC(c5cccc(Cl)c5)O4)cc3)CC2)c(Cl)c1Cl` (stereo unspecified) returned an IC50 of 7800 nM.

Molecule `C=C(CC)C(=O)c1ccc(OCC(=O)NCCc2ccc(OP(=O)(OCC)OCC)c(OC)c2)c(Cl)c1Cl` showed an IC50 of 2300 nM.

In the case of `C=C(CC)C(=O)c1ccc(OCC(=O)NCCc2ccc(OP(=O)(OCC)OCC)cc2)c(Cl)c1Cl`, the IC50 stood at 3200 nM.

`C=C(CC)C(=O)c1ccc(OCC(=O)N2CCN(c3ccc(OP(=O)(OCC)OCC)cc3)CC2)c(Cl)c1Cl` had an IC50 of 2800 nM.

For `C=C(CC)C(=O)c1ccc(OCC(=O)N2CCN(c3ccc(OC)cc3)CC2)c(Cl)c1Cl`, the IC50 stood at 3600 nM.

`C=C(CC)C(=O)c1ccc(OCC(=O)NCCc2ccc(OP3(=O)OCCC(c4cccc(Cl)c4)O3)cc2)c(Cl)c1Cl` (stereo unspecified) yielded an IC50 of 2200 nM.

On to `C=C(CC)C(=O)c1ccc(OCC(=O)NCCc2ccc(OP3(=O)OCCCO3)cc2)c(Cl)c1Cl`, for which the IC50 is 3400 nM.

The test system of the next assay is HL-60. Put plainly: Selectivity index, ratio of IC50 for Cyprinus carpio EPC to IC50 for human HL60 cells.
Conditions: not given
Turning to `C=C(CC)C(=O)c1ccc(OCC(=O)N2CCN(c3ccc(OP4(=O)OCCC(c5cccc(Cl)c5)O4)cc3)CC2)c(Cl)c1Cl` (stereo unspecified), the “Ratio IC50” value is given as 8.7.

Take `C=C(CC)C(=O)c1ccc(OCC(=O)NCCc2ccc(OP(=O)(OCC)OCC)c(OC)c2)c(Cl)c1Cl`: the “Ratio IC50” value is reported as 2.8.

Regarding `C=C(CC)C(=O)c1ccc(OCC(=O)NCCc2ccc(OP(=O)(OCC)OCC)cc2)c(Cl)c1Cl`, the “Ratio IC50” value worked out at 2.9.

For the molecule `C=C(CC)C(=O)c1ccc(OCC(=O)N2CCN(c3ccc(OP(=O)(OCC)OCC)cc3)CC2)c(Cl)c1Cl`, the “Ratio IC50” value amounted to 5.6.

Regarding `C=C(CC)C(=O)c1ccc(OCC(=O)N2CCN(c3ccc(OC)cc3)CC2)c(Cl)c1Cl`, the “Ratio IC50” value is listed as 4.5.

Consider `C=C(CC)C(=O)c1ccc(OCC(=O)NCCc2ccc(OP3(=O)OCCC(c4cccc(Cl)c4)O3)cc2)c(Cl)c1Cl` (stereo unspecified), for which the “Ratio IC50” value was determined as 2.4.

Turning to `C=C(CC)C(=O)c1ccc(OCC(=O)NCCc2ccc(OP3(=O)OCCCO3)cc2)c(Cl)c1Cl`, the “Ratio IC50” value is given as 2.8.
